Data taken from ChEMBL document CHEMBL5576048, “A Second-Generation Oral SARS-CoV-2 Main Protease Inhibitor Clinical Candidate for the Treatment of COVID-19” (J Med Chem, 2024).
pEC50, pKi: −log10 of the molar value.

Key:
[1] = molecular target: Replicase polyprotein 1ab (Severe acute respiratory syndrome coronavirus 2, UniProt P0DTD1); assay: Inhibition of SARS-Cov-2 MPro assessed as inhibition constant by FRET assay
SARS-CoV-2 [2] = assay: Antiviral activity against SARS CoV-2 infected in African green monkey Vero E6 cells; type: functional, organism-based; settings: Severe acute respiratory syndrome coronavirus 2, Vero C1008
SARS-CoV-2 [3] = assay: Antiviral activity against SARS CoV-2 USA_WA1/2020 infected in ACE2 enriched African green monkey Vero E6 cells assessed as reduction in virus-induced cytopathic effect measured after 3 days by celltiter-glo assay; type: functional, organism-based; settings: Severe acute respiratory syndrome coronavirus 2, USA_WA1/2020, Vero C1008, 72 h
[4] = Passive permeability across apical to basolateral side in dog RRCK cells incubated for 30 mins; type: ADME, cell-based, Canis lupus familiaris; settings: mdckii-le, 0.5 h
[5] = Metabolic stability in human liver microsome assessed as apparent intrinsic clearance in presence of NADPH incubated for 40 mins by LS-MS/MS analysis; type: ADME; settings: microsomes
[6] = Lipophilicity, log D of compound at pH 7.4 by shake-flask method; type: physicochemical; settings: buffer
[7] = Clearance in Wistar Hannover rat at 1 mg/kg, iv by LC-MS/MS analysis; type: ADME, organism-based; settings: in vivo
[8] = Volume of distribution at steady state in Wistar Hannover rat at 1 mg/kg, iv by LC-MS/MS analysis; type: ADME, organism-based; settings: in vivo, read-out: Vdss
[9] = Half life in Wistar Hannover rat at 1 mg/kg, iv by LC-MS/MS analysis; type: ADME, organism-based; settings: in vivo
[10] = Renal clerance in Wistar Hannover rat at 1 mg/kg, iv by LC-MS/MS analysis; type: ADME, organism-based; settings: in vivo
[11] = Cmax in Wistar Hannover rat at 10 mg/kg, po administered as crystalline form in 2% Tween 80 (v/v) in 0.5% (w/v) methyl cellulose in water formulation by LC-MS/MS analysis; type: ADME, organism-based; settings: in vivo
Procedure, shortened: (§1)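 Male Wistar–Han rats in the fed state were dosed orally at 10 mg/kg, as amorphous solid in solution or crystalline solid in suspension, in 2% (v/v) Tween 80 in 0.5% (w/v) methyl cellulose in water. Parameters were calculated from plasma concentration–time data; mean and individual values given (n = 2). Oral F is set against a 1 mg/kg i.v. dose.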

[12] = Cmax in Wistar Hannover rat at 10 mg/kg, po administered as ASD form in 2% Tween 80 (v/v) in 0.5% (w/v) methyl cellulose in water formulation by LC-MS/MS analysis; type: ADME, organism-based; settings: in vivo
Procedure, shortened: (§2)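 Parameters come from plasma concentration–time data as mean and individual values (n = 2); exposure for this form was reported as AUC0–∞. Oral F is referenced to a 1 mg/kg i.v. dose.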

[13] = Tmax in Wistar Hannover rat at 10 mg/kg, po administered as crystalline form in 2% Tween 80 (v/v) in 0.5% (w/v) methyl cellulose in water formulation by LC-MS/MS analysis; type: ADME, organism-based; settings: in vivo; procedure, shortened: as §1
[14] = Tmax in Wistar Hannover rat at 10 mg/kg, po administered as ASD form in 2% Tween 80 (v/v) in 0.5% (w/v) methyl cellulose in water formulation by LC-MS/MS analysis; type: ADME, organism-based; settings: in vivo; procedure, shortened: as §2
[15] = AUC (0 to 24 hrs) in Wistar Hannover rat at 1 mg/kg, iv by LC-MS/MS analysis; type: ADME, organism-based; settings: in vivo
[16] = AUC (0 to 24 hrs) in Wistar Hannover rat at 10 mg/kg, po administered as crystalline form in 2% Tween 80 (v/v) in 0.5% (w/v) methyl cellulose in water formulation by LC-MS/MS analysis; type: ADME, organism-based; settings: in vivo; procedure, shortened: as §1
[17] = AUC (0 to 24 hrs) in Wistar Hannover rat at 10 mg/kg, po administered as ASD form in 2% Tween 80 (v/v) in 0.5% (w/v) methyl cellulose in water formulation by LC-MS/MS analysis; type: ADME, organism-based; settings: in vivo
[18] = Oral bioavailability in Wistar Hannover rat at 10 mg/kg administered as crystalline form in 2% Tween 80 (v/v) in 0.5% (w/v) methyl cellulose in water formulation by LC-MS/MS analysis; type: ADME, organism-based; settings: in vivo; procedure, shortened: as §1
[19] = Oral bioavailability in Wistar Hannover rat at 10 mg/kg administered as ASD form in 2% Tween 80 (v/v) in 0.5% (w/v) methyl cellulose in water formulation by LC-MS/MS analysis; type: ADME, organism-based; settings: in vivo; procedure, shortened: as §2
[20] = Cmax in Wistar Hannover rat at 10 mg/kg, po by LC-MS/MS analysis; type: ADME, organism-based; settings: in vivo; procedure, shortened: as §1
[21] = Tmax in Wistar Hannover rat at 10 mg/kg, po by LC-MS/MS analysis; type: ADME, organism-based; settings: in vivo; procedure, shortened: as §1
[22] = AUC (0 to 24 hrs) in Wistar Hannover rat at 10 mg/kg, po by LC-MS/MS analysis; type: ADME, organism-based; settings: in vivo; procedure, shortened: as §1
[23] = Oral bioavailability in Wistar Hannover rat at 10 mg/kg by LC-MS/MS analysis; type: ADME, organism-based; settings: in vivo; procedure, shortened: as §1
[24] = AUC (0 to 24 hrs) in Wistar Hannover rat at 100 mg/kg, po administered as crystalline anhydrous form in 2% (v/v) Tween 80/98% 0.5% (w/v) methyl cellulose in water formulation by LC-MS/MS analysis; type: ADME, organism-based; settings: in vivo
Procedure, shortened: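 Single high oral dose of 100 mg/kg in male Wistar–Han rats in the fed state, given as crystalline suspension in 2% (v/v) Tween 80 in 0.5% (w/v) methylcellulose in water. Parameters were derived from plasma concentration–time data and reported as mean ± S.D. (n = 3) or mean and individual values (n = 2).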

[25] = AUC (0 to 24 hrs) in Wistar Hannover rat at 10 mg/kg, po administered as crystalline MTBE in 10% (v/v) ethanol/10% (v/v) capmul MCM/35% (v/v) PEG400/45% (v/v) Tween 80 formulation by LC-MS/MS analysis; type: ADME, organism-based; settings: in vivo
[26] = AUC (0 to 24 hrs) in Wistar Hannover rat at 100 mg/kg, po administered as crystalline MTBE in 10% (v/v) ethanol/10% (v/v) capmul MCM/35% (v/v) PEG400/45% (v/v) Tween 80 formulation by LC-MS/MS analysis; type: ADME, organism-based; settings: in vivo
[27] = AUC (0 to 24 hrs) in Wistar Hannover rat at 1000 mg/kg, po administered as crystalline MTBE in 10% (v/v) ethanol/10% (v/v) capmul MCM/35% (v/v) PEG400/45% (v/v) Tween 80 formulation by LC-MS/MS analysis; type: ADME, organism-based; settings: in vivo
in vivo [28] = settings: Wistar Hannover, rat, po, 1000 mg/kg
in vivo [29] = settings: Wistar Hannover, rat, po, 100 mg/kg
in vivo [30] = settings: Wistar Hannover, rat, po, 10 mg/kg
in vivo [31] = settings: Wistar Hannover, rat, po, 100 mg/kg; remark: listed apart in the source
in vivo [32] = settings: Wistar Hannover, rat, po, 1000 mg/kg; remark: listed apart in the source

| SMILES | pKi [1] | pEC50 (SARS-CoV-2 [3]) | permeability [4] | CLH(app) [5] [µL/min/mg] | logD [6] | also measured |
| --- | --- | --- | --- | --- | --- | --- |
| COC(=O)N[C@H](C(=O)N1C[C@H](C(F)(F)F)C[C@H]1C(=O)N[C@H](C#N)C[C@@H]1CC(O)NC1=O)C(C)(C)C (stereo not given in full) | 7.89 | – | – | – | – | pEC50 (SARS-CoV-2 [2]): 5.78 |
| CC(C)(C)[C@H](NC(=O)C(F)(F)F)C(=O)N1C[C@H](OC(F)F)C[C@H]1C(=O)N[C@H](C#N)C[C@@H]1CCNC1=O | 8.55 | 6.71 | 1.25 10^-6 cm/s | < 7.12 | 1.2 | clearance [7]: 33.1 mL/min/kg; Vd [8]: 1.05 L/kg; half-life [9]: 306 min; CL renal [10]: 4.5 mL/min/kg; Cmax [11]: 272 ng/mL; Cmax [12]: 92.8 ng/mL; Tmax [13]: 30 min; Tmax [14]: 45 min; AUC(0-t) [15]: 502 ng·h/mL; AUC(0-t) [16]: 599 ng·h/mL; AUC(0-t) [17]: 212 ng·h/mL; bioavailability [18]: 11.9%; bioavailability [19]: 4.2% |
| COC(=O)N[C@H](C(=O)N1C[C@H](C(F)(F)F)C[C@H]1C(=O)N[C@H](C#N)C[C@@H]1CCCNC1=O)C(C)C | 8.95 | 7.10 | 0.63 10^-6 cm/s | < 7.12 | 0.7 | clearance [7]: 35.6 mL/min/kg; Vd [8]: 0.55 L/kg; half-life [9]: 114 min; CL renal [10]: 7.6 mL/min/kg; Cmax [20]: 310 ng/mL; Cmax [12]: 177 ng/mL; Tmax [21]: 22.8 min; Tmax [14]: 22.8 min; AUC(0-t) [15]: 467 ng·h/mL; AUC(0-t) [22]: 359 ng·h/mL; AUC(0-t) [17]: 380 ng·h/mL; bioavailability [23]: 7.7%; bioavailability [19]: 8.1% |
| COC(=O)N[C@H](C(=O)N1C[C@H](C(F)(F)F)C[C@H]1C(=O)N[C@H](C#N)C[C@@H]1CCCNC1=O)C(C)(C)C | 9.77 | 7.34 | 0.4 10^-6 cm/s | 9.5 | 1.2 | – |
| CNC(=O)N[C@H](C(=O)N1C[C@H]2[C@@H]([C@H]1C(=O)N[C@H](C#N)C[C@@H]1CCNC1=O)C2(C)C)C(C)(C)C | – | – | 0.62 10^-6 cm/s | < 7.12 | 0.77 | – |
| COC(=O)N[C@H](C(=O)N1C[C@H](OC(F)F)C[C@H]1C(=O)N[C@H](C#N)C[C@@H]1CCNC1=O)C(C)(C)C | 8.41 | 6.35 | 0.76 10^-6 cm/s | < 7.12 | 0.6 | – |
| CC(C)(C)[C@H](NC(=O)C(F)(F)F)C(=O)N1C[C@H]2[C@@H]([C@H]1C(=O)N[C@H](C#N)C[C@@H]1CCNC1=O)C2(C)C | – | 7.09 | 1.03 10^-6 cm/s | – | 1.9 | AUC(0-t) [24]: 18000 ng·h/mL; AUC(0-t) [25]: 3190 ng·h/mL; AUC(0-t) [26]: 68300 ng·h/mL; AUC(0-t) [27]: 746000 ng·h/mL; Cmax (in vivo [28]): 88300 ng/mL; Tmax (in vivo [29]): 84 min; Tmax (in vivo [30]): 90 min; Tmax (in vivo [31]): 45 min; Tmax (in vivo [32]): 60 min |
| COC(=O)N[C@H](C(=O)N1C[C@H]2[C@@H]([C@H]1C(=O)N[C@H](C#N)C[C@@H]1CCNC1=O)C2(C)C)C(C)(C)C | – | – | 0.61 10^-6 cm/s | 8.1 | 1.2 | – |
| COC(=O)N[C@H](C(=O)N1C[C@H](OC(F)(F)F)C[C@H]1C(=O)N[C@H](C#N)C[C@@H]1CCNC1=O)C(C)(C)C | 9.20 | 6.85 | 2.05 10^-6 cm/s | < 7.12 | 1 | clearance [7]: 25.4 mL/min/kg; Vd [8]: 0.87 L/kg; half-life [9]: 360 min; CL renal [10]: 8.1 mL/min/kg; Cmax [20]: 358 ng/mL; Tmax [21]: 15 min; AUC(0-t) [15]: 650 ng·h/mL; AUC(0-t) [22]: 559 ng·h/mL; bioavailability [23]: 8.6% |
| CC(C)(C)[C@H](NC(=O)C(F)(F)F)C(=O)N1C[C@H](OC(F)(F)F)C[C@H]1C(=O)N[C@H](C#N)C[C@@H]1CCNC1=O | 9.15 | 7.09 | 1.12 10^-6 cm/s | < 9.42 | 1.7 | – |
| COC(=O)N[C@H](C(=O)N1C[C@H](C(F)(F)F)C[C@H]1C(=O)N[C@H](C#N)C[C@@H]1CCNC1=O)C(C)C | 7.88 | 6.31 | 0.5 10^-6 cm/s | < 7.12 | 0.9 | – |
| CC(C)(C)[C@H](NC(=O)C(F)(F)F)C(=O)N1C[C@H](C(F)(F)F)C[C@H]1C(=O)N[C@H](C#N)C[C@@H]1CCNC1=O | 8.35 | 7.18 | 0.71 10^-6 cm/s | 13 | 1.4 | – |
